The values below come from ChEMBL document CHEMBL1131438, “Inactivation of O6-alkylguanine-DNA alkyltransferase. 1. Novel O6-(hetarylmethyl)guanines having basic rings in the side chain” (J Med Chem, 1998).

Data set [1] deals with T1, Methylated-DNA--protein-cysteine methyltransferase (Homo sapiens, UniProt P16455).
T1 sequence (P16455 whole entry): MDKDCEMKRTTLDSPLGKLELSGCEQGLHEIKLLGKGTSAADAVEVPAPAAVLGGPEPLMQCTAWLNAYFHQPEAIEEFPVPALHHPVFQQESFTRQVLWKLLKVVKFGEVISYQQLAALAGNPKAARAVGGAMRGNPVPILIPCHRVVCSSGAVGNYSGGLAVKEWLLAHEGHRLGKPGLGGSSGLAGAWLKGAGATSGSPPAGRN
Kind of data set: O6-Alkylguanine-DNA Alkyltransferase-Inactivating Activity in Raji cells (Concentration of inactivator required to produce 50% reduction in alkyltransferase activity). The class given is cell-based. The gist of the method:
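Raji cells in RPMI + 10% horse serum, 10^6/mL, exposed to inactivator or DMSO vehicle for 2 h at 37 °C. Cells washed, sonicated in Tris-DTT-EDTA buffer pH 8.3 with leupeptin, PMSF added, debris spun out. Supernatant ATase measured by transfer of 3H-methyl from O6-methylguanine DNA substrate to protein; activity expressed as % of untreated controls.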

Data set [2] in a line: In vitro half-life at 37 degree Centigrade in phosphate-buffered saline(PBS; pH =7-7.2). The class given is ADME.
Data set [3] deals with T1, Methylated-DNA--protein-cysteine methyltransferase. Kind of data set: O6-Alkylguanine-DNA Alkyltransferase-Inactivating Activity (Concentration of inactivator required to produce 50% reduction in alkyltransferase activity). The gist of the method: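 Pure recombinant human ATase (50–60 fmol, titrated so ATase is limiting) preincubated 1 h at 37 °C with varying inactivator in 200 µL buffer (50 mM Tris-HCl pH 8.3, 3 mM DTT, 1 mM EDTA, 1 mg/mL BSA) plus 10 µg calf thymus DNA. Then 3H-methylated DNA substrate (4 µg DNA, 100 fmol O6-methylguanine) added, 1 h at 37 °C. After acid hydrolysis, 3H-methylated protein counted by scintillation. Duplicates, experiments repeated several times.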

`NC1=Nc2nc[nH]c2C(OCc2cnco2)N1` (stereo not given): the results for the IC50 in data set [1] and in data set [3] were 220 nM and 350 nM, respectively. Besides, in data set [2], the half-life is over 48 h.
The matching figures for `NC1=Nc2nc[nH]c2C(OCc2cnsc2)N1` (stereo not given): 70 nM, 70 nM and over 48 h.
The matching figures for `Cn1cncc1COC1N=C(N)Nc2[nH]cnc21` (stereo not given): 21000 nM, 8500 nM and 0.19 h.
For `NC1=Nc2nc[nH]c2C(OCc2ccccn2)N1` (stereo not given), in data set [1], 6000 nM corresponded to half-maximal inhibition (IC50). This compound had a half-life in data set [2] of over 48 h.
On to `NC1=NC(OCc2ccc[n+]([O-])c2)c2[nH]cnc2N1` (stereo not given), for which the IC50 is 5400 nM in data set [1] and 1400 nM in data set [3]. The same compound registered a half-life in data set [2] of over 48 h.
The matching figures for `NC1=Nc2nc[nH]c2C(OCc2ccc(Br)s2)N1` (stereo not given): 10 nM, 5 nM and 1.95 h.
As to `NC1=Nc2nc[nH]c2C(OCc2cccnc2)N1` (stereo not given), the figures for the IC50 in data set [1] and in data set [3] were 220 nM and 430 nM, respectively. This compound yielded a half-life in data set [2] of over 48 h.
Turning to `NC1=Nc2nc[nH]c2C(OCc2ccc(Cl)nc2)N1` (stereo not given), the IC50 in data set [1] was determined as 120 nM; in data set [3], 200 nM. Also, the half-life in data set [2] is over 48 h.
The like results for `NC1=Nc2nc[nH]c2C(OCc2ccco2)N1` (stereo not given) were, in that order, 120 nM, 80 nM and 0.38 h.
Take `NC1=NC(OCc2ccnc(Cl)c2)c2[nH]cnc2N1` (stereo not given): the IC50 in data set [1] was 50 nM; in data set [3], 40 nM. Also, the half-life in data set [2] was over 48 h.
Turning to `NC1=Nc2nc[nH]c2C(OCc2cnc3c(c2)OCO3)N1` (stereo not given), the IC50 was determined as 90 nM in data set [1] and 230 nM in data set [3]. In addition, in data set [2], the half-life was over 48 h.
As for `Nc1nc(OCc2ccccc2)c2[nH]cnc2n1` [6-O-BENZYLGUANINE], the half-life in data set [2] is over 48 h.
Take `NC1=NC(OCc2cncs2)c2[nH]cnc2N1` (stereo not given): the IC50 in data set [1] came to 60 nM; in data set [3], 33 nM. The compound further showed a half-life in data set [2] of over 48 h.
The matching figures for `NC1=Nc2nc[nH]c2C(OCc2ccncc2)N1` (stereo not given): 200 nM, 130 nM and over 48 h.
Turning to `NC1=NC(OCc2cncc(Br)c2)c2[nH]cnc2N1` (stereo not given), the IC50 worked out at 200 nM in data set [1] and 250 nM in data set [3]. The half-life in data set [2] is over 48 h.
For the compound `NC1=NC(OCc2cccs2)c2[nH]cnc2N1` (stereo not given), the IC50 in data set [1] amounted to 30 nM; in data set [3], 18 nM. The half-life in data set [2] was 0.67 h.

The term IC50 denotes the concentration that inhibits the measured activity by half. By half-life is commonly meant the time in which the quantity being followed falls by half. A low value points to rapid decline.
